Assay outcomes deposited in PubChem BioAssay by Broad Institute.
Only some compounds are listed: those with a hit (about 5.8% of all), similar ones and a draw of the others.
IDH1 mut inh = inhibitors of human IDH1 R132H; O75874; IDH1 R132H reductase, diaphorase/resazurin fluorescence, 60 min; inhibition, % at 10 µM; hit rate 0.18% among 70,000; in the data active = inhibition above about 34%; inconclusive = no clear call, values can overlap the other calls; inactive = below about 11%;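 also: 0% = DMSO and 100% = no enzyme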
KDM4C inh = KDM4C (human) demethylase inhibition. inhibition, % at 12.5 µM. Q9H3R0. GST-KDM4C 2-372, H3K9me3 peptide, LANCE TR-FRET. hit rate 0.15% among 96,000;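 active = mean replicate inhibition above about 25%, with at least 55% of replicates also reaching it, limit read from the data, passing the limit was not always enough; inconclusive = only one of those two conditions met; inactive = neither condition met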
Target sequence (Q9H3R0 2-372 limits assumed): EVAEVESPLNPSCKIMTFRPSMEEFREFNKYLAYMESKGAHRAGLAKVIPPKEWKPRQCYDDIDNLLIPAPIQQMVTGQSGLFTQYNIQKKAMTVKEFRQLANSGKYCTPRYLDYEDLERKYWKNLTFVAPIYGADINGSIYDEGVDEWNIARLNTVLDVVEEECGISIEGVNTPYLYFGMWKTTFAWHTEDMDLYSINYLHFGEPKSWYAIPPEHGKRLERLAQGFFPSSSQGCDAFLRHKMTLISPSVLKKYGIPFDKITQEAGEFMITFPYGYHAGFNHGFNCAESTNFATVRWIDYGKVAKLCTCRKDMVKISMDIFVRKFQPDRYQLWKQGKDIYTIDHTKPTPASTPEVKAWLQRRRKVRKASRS
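Compound: one test concentration per compound; Material: GST-GASC-1 enzyme fragment 2-372; Amount: GASC-1 enzyme at 10 nM final in reaction; Also added: H3K9me3 peptide substrate, Fe(II), 2-oxoglutarate; Technique: LANCE TR-FRET; Times: 30 min demethylation and 1 h detection at room temperature.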
Pf Dd2 inh = inhibitors of Plasmodium falciparum Dd2 growth | P. falciparum Dd2 growth, SYBR Green, 72 h; stronger effect = lower value | activity change, % at 10 µM | hit rate 2.3% among 94,000 | AID 1159554; in the data active = activity change below about -80%; inconclusive = no clear call, values can overlap the other calls
T cruzi growth-1 = inhibitors of T. cruzi proliferation. T. cruzi beta-gal in NIH3T3, GalScreen luminescence, 90 h. inhibition, % at 8.34 µM. hit rate 5.9% among 77,000. AID 624255;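 active = mean inhibition above about 93%, with at least 55% of replicates each passing it, limit read from the data, passing the limit was not always enough; inconclusive = only one of those two conditions holds; inactive = neither condition holds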
T cruzi growth-2 = inhibitors of T. cruzi proliferation | AID 651739 | hit rate 72% among 5,600 | shares compounds with T cruzi growth-1 | T. cruzi beta-gal in NIH3T3, GalScreen luminescence, 90 h | inhibition, % at 8.35 µM;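 active = mean replicate inhibition above about 95% and at least 55% of replicates individually reaching it, limit read from the data; inconclusive = only one of the two criteria is met; inactive = neither criterion is met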
T cruzi growth-3 = blocks T. cruzi growth in NIH3T3 host cells. shares compounds with T cruzi growth-1. T. cruzi beta-gal in NIH3T3, GalScreen luminescence, 90 h. inhibition, % at 2.09 µM. hit rate 21% among 5,600;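 active = mean inhibition above about 95%, with at least 55% of replicates also reaching it, limit read from the data; inconclusive = meets just one of the two conditions; inactive = meets neither condition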;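 also: plate controls were neutral control median for no effect and positive control median for full effect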
3T3 cytotox = NIH/3T3 (mouse) viability loss; cytotoxicity (signal decrease), % at 8.35 µM; shares compounds with T cruzi growth-1; NIH/3T3 viability, CellTiter-Glo ATP luminescence, 90 h; hit rate 14% among 5,600;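 active = mean signal decrease across replicates above about 35% based on untreated-well scatter, with enough replicates individually passing, limit read from the data; inconclusive = no rule stated though some were filed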;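 also: 0% = median of neutral control wells and 100% = median of positive control wells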
3T3 cytotox 2 = cytotoxicity in mouse NIH/3T3 fibroblasts; shares compounds with T cruzi growth-1; hit rate 56% among 5,600; NIH/3T3 viability, CellTiter-Glo ATP luminescence, 90 h; inhibition, % at 24.9 µM; AID 651744;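 active = mean loss of cell viability signal at or above a set limit, and enough replicates individually reaching it; inconclusive = meets only the mean limit or only the replicate share; inactive = meets neither condition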;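 also: 0% = median of neutral control wells and 100% = median of positive control wells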
* hit, by the source's call.

Results for CSc1nc(SCC(=O)N(c2ccccc2)c2ccccc2)c2c3c(sc2n1)CCC3 ?
IDH1 mut inh: 1

How did O=C(CN1CCOCC1)N1CCCCN2[C@H](CO)[C@@H](c3ccc(-c4ccccc4)cc3)[C@H]2C1 do in these assays?
KDM4C inh: 0; Pf Dd2 inh: 11; T cruzi growth-1: -9

How did CC(Oc1ccc(F)cc1)C(=O)Nc1sc2c(c1C(N)=O)CCCC2 (stereo unspecified) do in these assays?
IDH1 mut inh: 1

How did CNC(=O)CN(C#N)c1nc(C)cc(C)n1 do in these assays?
IDH1 mut inh: 0

How did CCCCCC[C@H](O)[C@@H]1C[C@@H](O)C2=C(O1)[C@@H](O)CCC2=O do in these assays?
IDH1 mut inh: -1

How did CCn1c(SCC(=O)Nc2cc(C)c(Cl)cc2OC)nnc1-c1cccs1 do in these assays?
IDH1 mut inh: 3

Results for O/N=C/c1ccc(Cl)s1 ?
IDH1 mut inh: 0

What do the screens show for `CCCC#Cc1ccc2c(c1)O[C@H](CN(C)C(=O)c1ccncc1)[C@@H](C)CN([C@@H](C)CO)S2(=O)=O`?
IDH1 mut inh: 7; KDM4C inh: -3; Pf Dd2 inh: -49; T cruzi growth-1: 80

Results for CC(C)CC#Cc1ccc2c(c1)O[C@H](CN(C)C(=O)c1ccccc1F)[C@@H](C)CN([C@H](C)CO)S2(=O)=O ?
IDH1 mut inh: 4; KDM4C inh: -1; Pf Dd2 inh: -82*; T cruzi growth-1: 88*; T cruzi growth-2: 103*; T cruzi growth-3: 58; 3T3 cytotox: -14; 3T3 cytotox 2: 97*

What do the screens show for `C[C@@H]1CCCCO[C@H](CN(C)Cc2ccc(C(F)(F)F)cc2)[C@H](C)CN([C@H](C)CO)C(=O)c2cc(NC(=O)Nc3ccccc3)ccc2O1`?
IDH1 mut inh: 1; KDM4C inh: -1; Pf Dd2 inh: -74; T cruzi growth-1: inconclusive; T cruzi growth-2: 96*; T cruzi growth-3: 120*; 3T3 cytotox: -12; 3T3 cytotox 2: -7

What do the screens show for `N#C[C@H]1[C@H](c2ccc(C#CC3CCCC3)cc2)[C@H](CO)N1S(=O)(=O)c1ccccc1`?
KDM4C inh: -1; Pf Dd2 inh: -9; T cruzi growth-1: 90

Results for CCCn1nnc(NC(=O)COc2ccc(C)cc2)n1 ?
IDH1 mut inh: 0

What do the screens show for `CCC(=O)N1CCCCN2[C@H](C1)[C@@H](c1ccc(C#Cc3ccccc3F)cc1)[C@@H]2CO`?
KDM4C inh: -1; Pf Dd2 inh: -9; T cruzi growth-1: 100*; T cruzi growth-2: 100*; T cruzi growth-3: 61; 3T3 cytotox: 50*; 3T3 cytotox 2: 105*

How did Cc1ccc(S(=O)(=O)N(C)C[C@H]2OCCCC[C@@H](C)Oc3ccc(NC(=O)Nc4ccccc4)cc3C(=O)N([C@@H](C)CO)C[C@@H]2C)cc1 do in these assays?
KDM4C inh: -1; Pf Dd2 inh: -83*; T cruzi growth-1: 109*; T cruzi growth-2: 109*; T cruzi growth-3: 63; 3T3 cytotox: 18; 3T3 cytotox 2: 35*

Results for C[C@H](CO)N1C[C@H](C)[C@@H](CN(C)Cc2ccccc2)Oc2cc(-c3ccncc3)ccc2S1(=O)=O ?
KDM4C inh: 5; Pf Dd2 inh: -69; T cruzi growth-1: 117*; T cruzi growth-2: 99*; T cruzi growth-3: 103*; 3T3 cytotox: 71*; 3T3 cytotox 2: 76*

What do the screens show for `CCN1[C@@H]2c3ccc(C4=CCCCC4)c(=O)n3C[C@@H]2[C@@H](CO)[C@@H]1C(=O)OC`?
KDM4C inh: 3; Pf Dd2 inh: -1; T cruzi growth-1: 97*; T cruzi growth-2: -6; T cruzi growth-3: -18; 3T3 cytotox: -23; 3T3 cytotox 2: 3

Results for COc1ccc(S(=O)(=O)N(C)C[C@H]2OCCCC[C@@H](C)Oc3ccc(NC(=O)NC4CCCCC4)cc3C(=O)N([C@@H](C)CO)C[C@@H]2C)cc1 ?
KDM4C inh: 0; Pf Dd2 inh: -73; T cruzi growth-1: 96*; T cruzi growth-2: 90; T cruzi growth-3: 37; 3T3 cytotox: -9; 3T3 cytotox 2: -2

Results for N#Cc1ccc(NC(=O)Cn2ccc([N+](=O)[O-])n2)cc1 ?
IDH1 mut inh: 0

Results for C[C@@H]1CCCCO[C@H](CN(C)C(=O)Nc2ccc(C(F)(F)F)cc2)[C@H](C)CN([C@@H](C)CO)C(=O)c2cc(NC(=O)Nc3ccc4c(c3)OCO4)ccc2O1 ?
IDH1 mut inh: -2; KDM4C inh: -3; Pf Dd2 inh: -67; T cruzi growth-1: 117*; T cruzi growth-2: 107*; T cruzi growth-3: 109*; 3T3 cytotox: -7; 3T3 cytotox 2: 6

Results for OC[C@H]1[C@@H](c2ccc(-c3ccc(F)cc3)cc2)[C@@H]2CN(CCC(F)(F)F)CCCCN12 ?
KDM4C inh: -1; Pf Dd2 inh: -79; T cruzi growth-1: 94

What do the screens show for `COc1cccc(-c2ccc3c(c2)O[C@H](CN(C)Cc2cccnc2)[C@@H](C)CN([C@H](C)CO)S3(=O)=O)c1`?
IDH1 mut inh: 0; KDM4C inh: 7; Pf Dd2 inh: -49; T cruzi growth-1: 113*; T cruzi growth-2: 98*; T cruzi growth-3: 108*; 3T3 cytotox: 64*; 3T3 cytotox 2: 86*

Results for CC(=O)c1cccc(NC(=O)Cn2nc([N+](=O)[O-])c(Br)c2C)c1 ?
IDH1 mut inh: 0

Results for COc1cccc(C#Cc2ccc3c(c2)[C@H]2[C@H](CCN2S(=O)(=O)c2ccccc2)[C@H](CO)N3)c1 ?
KDM4C inh: 0; Pf Dd2 inh: -45; T cruzi growth-1: 105*; T cruzi growth-2: 108*; T cruzi growth-3: 84; 3T3 cytotox: 14; 3T3 cytotox 2: 17
